High-throughput results: PubChem, several laboratories
Shown are actives, neighbours in structure and some others; about 4.1% of the full set was active somewhere.
KCNQ1 act = potentiators or activators of human KCNQ1 potassium channel; P51787; CHO-K1 KCNQ1, thallium flux FluxOR fluorescence; active compounds read high; B-score at 10 µM; actives 0.35% (n = 310,000);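 active = fluorescence ratio B-score, a plate-corrected score, at least three library SD, with initial intensity B-score within 5 SD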
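Doses: Single concentration per compound, DMSO matched to controls | Test system: KCNQ1-transfected CHO-K1 cells | Timing: 90 min dye loading and 20 min compound exposure, both at room temperature | Measured by: Kinetic FluxOR thallium fluorescence, 10-s 1-Hz baseline, 110-s post-stimulus read | Medium: Assay buffer with matched DMSO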
KCNK3 inh = human KCNK3 channel inhibition, primary screen; CHO-KCNK3 thallium flux, FluxOR fluorescence; active compounds read low; actives 0.84% (n = 340,000); B-score at 10 µM; O14649;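 active = B-score under library mean minus 4 SD, starting fluorescence ratio at most library mean plus 5 SD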;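 note: more negative B-score means stronger inhibition of thallium flux through KCNK3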
KCNK9 block = human KCNK9 channel inhibition. Q9NPC2. HEK293 KCNK9, FluxOR thallium flux fluorescence; active compounds read low. B-score at 10 µM. actives 1.2% (n = 310,000). AID 488922;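 active = ratio B-score over 3 SD below the library mean, with starting fluorescence within 5 SD of its mean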;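 note: negative B-score means less thallium flux so channel inhibition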
hERG rescue = compounds protecting human hERG from proarrhythmic drug block. activation (rescue from dofetilide block), less the hit threshold, % at 10 µM. AID 1511. CHO-hERG, FluxOR thallium flux, dofetilide IC70 present. actives 0.51% (n = 310,000);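 active = activation above the mean of controls blocked by dofetilide plus 5 SD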;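 note: thallium influx through hERG after potassium depolarization seen as dye fluorescence rise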
KCNQ1 block = blocks the human KCNQ1 potassium channel; P51787; CHO-K1 KCNQ1, FluxOR thallium flux fluorescence; active compounds read high; B-score at 10 µM; actives 1.3% (n = 310,000);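 active = compounds whose thallium flux B-score, printed positive for inhibition, exceeds three library SD while starting fluorescence stays within three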;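 note: channel opened by potassium depolarization with thallium stimulus after 20 min compound exposure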
KCC2 mod = modulators of human KCC2 chloride dependent transport. Q9H2X9. KCC2 cells, thallium flux FluoZin-2 fluorescence. B-score of Tl+ flux slope (higher = more flux/activation; lower = inhibition) at 10 µM. actives 2.2% (n = 190,000). AID 1456;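 active = thallium flux slope and its plate-corrected score both differing from the plate sample mean at a set confidence after two filtering rounds, in either direction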;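 note: slope of fluorescence scaled to starting intensity during 10 to 20 s after thallium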
KCC2 sec1 = confirmation of human KCC2 transport modulators; shares compounds with KCC2 mod; HEK293-KCC2, thallium flux, FluoZin2 fluorescence; active compounds read high; normalised thallium flux (F/F0 slope) at 10 µM; actives 15% (n = 3,700); AID 1713;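 active = thallium flux slope above the same plate's solvent-only control mean plus 3 SD; inconclusive = the two replicate wells disagree; inactive = no significant difference from solvent-only control wells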
KCC2 bumet counter = thallium flux despite bumetanide block in KCC2 cells, secondary assay 3; shares compounds with KCC2 mod; HEK293-KCC2 + bumetanide/ouabain, thallium flux FluoZin2; active compounds read high; normalized thallium flux at 10 µM; actives 49% (n = 3,700); AID 1714;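 active = thallium entry rate above the same plate's blocked-transporter control wells by more than 3 SD; inconclusive = the two repeat wells disagree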;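 note: raw slope of fluorescence over initial fluorescence between 10 and 20 s after thallium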
KCC2 secondary2 = KCC2 (human) modulation, second secondary assay; shares compounds with KCC2 mod; HEK293-KCC2, thallium flux FluoZin2 fluorescence; actives lie on both sides; F/F0 rise rate, 10–20 s post-thallium; normalized thallium flux at 10 µM; actives 23% (n = 3,700);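 active = thallium flux slope more than 3 SD above or below the plate's solvent-only control mean, mostly below; inconclusive = the two repeat wells disagreed; inactive = no significant shift from solvent-only controls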;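 note: raw slope with 0.1% DMSO as baseline and bumetanide as block control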
HEK293 Tl flux = counter-screen for KCC2 modulators: effect in parental HEK293 cells. actives 46% (n = 3,700). AID 1716. thallium flux rate (normalised fluorescence) at 10 µM. shares compounds with KCC2 mod. thallium flux FluoZin2, ouabain; baseline-ratio fluorescence slope, 10–20 s after thallium;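 active = thallium flux rate significantly above the same plate's solvent-only control wells, beyond their mean plus 3 SD; inconclusive = the two replicate wells gave conflicting results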
KCC2 ouabain = modulates human KCC2 on retest with ouabain | shares compounds with KCC2 mod | HEK293-KCC2, thallium flux FluoZin2 fluorescence; bidirectional: low = inhibitor, high = activator | raw Tl+ flux slope (below DMSO = inhibition, above = activation) at 10 µM | actives 48% (n = 3,700);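 active = thallium flux slope beyond 3 SD from same-plate DMSO control mean in most replicates, usually higher, sometimes lower; inconclusive = repeat tests gave conflicting results; inactive = no significant difference from controls in most replicates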;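 note: slope of initial-normalized fluorescence between seconds 10 and 20 after thallium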
HEK counter2 = parental HEK flux effect, counter-screen 2. shares compounds with KCC2 mod. HEK293 parental, thallium flux FluoZin-2 fluorescence slope. thallium flux slope at 10 µM. actives 33% (n = 3,700). AID 1718;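 active = thallium flux slope above the same plate's solvent-control mean plus 3 SD in both duplicate wells; inconclusive = duplicate wells that disagreed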;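 note: run without ouabain in cells lacking the KCC2 cotransporter; slope of fluorescence scaled to its starting value between 10 and 20 s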
The depositor's hits bear a star; i = inactive; u = inconclusive; x = no result shown.

SMILES	KCNQ1 act	KCNK3 inh	KCNK9 block	hERG rescue	KCNQ1 block	KCC2 mod	KCC2 sec1	KCC2 bumet counter	KCC2 secondary2	HEK293 Tl flux	KCC2 ouabain	HEK counter2
S=C(Nc1ccccn1)NC1CCCCC1	i	i	i	-7	i	3.5*	0.0071	0.0063*	0.033	0.0085	0.021	0.011
O=C(N/N=C/c1cc(Br)c(Br)o1)c1cccnc1	i	i	i	-1	i	0.47	x	x	x	x	x	x
CN(C)S(=O)(=O)c1ccc(Cl)c(C(=O)Nc2nc3ccccc3[nH]2)c1	i	i	i	-14	i	x	0.0066	0.005	0.022*	0.0077	0.013*	0.01
O=C(CCCc1ccccc1)NCCc1ccc(F)cc1	i	i	i	-7	i	x	x	x	x	x	x	x
N#C/C(=C\c1ccc(O)c([N+](=O)[O-])c1)c1nc2ccccc2s1	i	i	i	-9	6*	-6.2*	0.0079	0.006	0.032	0.007	0.013*	0.01
Cn1ncc(N=Cc2ccc([N+](=O)[O-])cc2)c1C(=O)Nc1ccccc1	i	i	i	4	i	1.7	x	x	x	x	x	x
O=C(NC(=S)Nc1ccc2c(c1)OCO2)c1ccc(Cl)cc1	i	i	i	-7	i	8.2*	0.0093	0.012*	0.039	u	0.026*	0.012
Cc1[nH]n(-c2ccccc2)c(=O)c1C(=O)c1ccc(Cl)cc1	i	i	i	-9	i	11*	0.0072	0.021*	0.04*	0.022*	0.03*	0.024*
O=C(Nc1ccc(Cc2ccncc2)cc1)c1cccc([N+](=O)[O-])c1	i	i	i	9.8*	i	-4.2*	0.0049	u	0.024*	0.0079	u	0.011
O=C(CSc1nccn1-c1ccccc1)NO	i	i	i	-13	i	-0.19	x	x	x	x	x	x
Nc1ncn(C(=S)Nc2ccccc2)n1	x	i	x	x	x	x	x	x	x	x	x	x
O=[N+]([O-])c1ccc(CNc2ccc(Cl)cc2)s1	i	i	i	-10	i	x	x	x	x	x	x	x
O=C(CCc1ccccc1)NC(=S)Nc1cccc(C(=O)O)c1	i	i	i	-7	i	x	x	x	x	x	x	x
O=C(Nc1ccccc1C(F)(F)F)NC1(C(=O)N2CCOCC2)CCCCC1	x	i	x	x	x	x	x	x	x	x	x	x
COc1cccc(NC(=S)NN=C2CCCCCC2)c1	i	i	i	-12	i	39*	0.019*	0.1*	u	0.041*	0.05*	0.017*
Cc1ccc(NC(=O)CS(=O)c2ccccc2N)c(C)c1 (configuration not stated)	i	i	i	-4	i	x	x	x	x	x	x	x
COc1ccc(-n2nnnc2SCC(=O)Nc2ccc(OC)cc2OC)cc1	i	i	i	-4	i	x	x	x	x	x	x	x
Cc1onc(-c2ccccc2)c1C(=O)NNC(=S)NC(=O)/C=C/c1cccs1	i	i	i	-11	i	6.7*	0.0067	0.027*	u	0.016*	0.03*	0.018*
Cc1nc(NC(C)c2ccccc2)c2c3c(sc2n1)CCC3 (configuration not stated)	i	i	i	-15	i	-6.3*	0.0061	0.0042	0.03	0.0071	0.019	0.01
O=C(Nc1cccc([N+](=O)[O-])c1)c1cccc(C(=O)Nc2cccc([N+](=O)[O-])c2)c1	i	i	i	-5	i	0.79	x	x	x	x	x	x
C=CCN(c1ccc(OC)cc1)S(=O)(=O)c1ccc(Cl)c(C(=O)OCC(=O)NC2CC2)c1	i	i	i	-9	i	-3.8*	0.0093	0.0071	u	0.006	0.014*	0.0097
CCOc1ccc(C(=O)Nc2ccc(N3CCN(C(C)=O)CC3)cc2)cc1[N+](=O)[O-]	i	i	i	-8	i	0.68	x	x	x	x	x	x
Cc1cccc(NC(=S)NNC(=O)c2ccccc2OC(F)F)c1	i	i	i	-6	i	13*	0.0091	0.026*	0.03	0.012*	u	0.011*
O=C(Nc1ccc2oc(-c3ccccc3)nc2c1)c1ccncc1	i	i	i	-3	i	-4.5*	0.0068	0.0051	0.022*	0.0074	u	0.011
O=C1/C(=C/c2cccs2)NC(=S)N1C1CC1	i	i	i	-9	i	43*	0.016*	0.089*	0.049*	0.06*	0.07*	0.033*
SMILES	KCNQ1 act	KCNK3 inh	KCNK9 block	hERG rescue	KCNQ1 block	KCC2 mod	KCC2 sec1	KCC2 bumet counter	KCC2 secondary2	HEK293 Tl flux	KCC2 ouabain	HEK counter2
NS(=O)(=O)c1ccc(NC(=O)CSc2ncnc3ccccc23)cc1	i	i	i	-2	i	-0.61	x	x	x	x	x	x
COc1ccccc1/C=C(\NC(=O)c1ccc(OC)c(OC)c1)C(=O)Nc1cc([N+](=O)[O-])ccc1C	i	i	i	-1	i	5.2*	0.015	0.0045	0.028	0.0068	0.017	0.0095
CSc1ncc(OCc2ccccc2)c(=O)[nH]1	i	i	i	-8	i	-0.6	x	x	x	x	x	x
O=C(c1ccc2c(=O)n(C3CCCC3)c(=S)[nH]c2c1)N1CCCCCC1	i	i	i	-16	i	5.3*	0.019	0.025*	0.03	0.01*	0.019	0.013*
CC(Oc1ccc(F)cc1F)C(=O)NNC(=S)NCC1CCCO1 (configuration not stated)	i	i	i	-7	i	x	x	x	x	x	x	x
CC(C)c1ccc(CNC(=O)C(=O)Nc2nccs2)cc1	i	i	i	-8	i	12*	u	0.019*	0.035	0.019*	u	0.016*
COC(=O)c1c(C)oc(C)c1S(=O)(=O)NCc1ccc(OC)cc1	i	i	i	-3	i	0.46	x	x	x	x	x	x
COc1cccc(/C=C(/C#N)c2ccc(F)cc2)c1OCc1cccc(C(=O)O)c1	i	i	i	-4	i	-2	x	x	x	x	x	x
CC(=O)Nc1ccc(Nc2cc(C)nc3c(-c4ccccc4)c(C)nn23)cc1	i	i	i	-6	i	-2.1	x	x	x	x	x	x
